Experimental data taken from ChEMBL document CHEMBL1148736, “N-Acylthiadiazolines, a new class of liver X receptor agonists with selectivity for LXRbeta” (J Med Chem, 2007).
Calls of active or inactive are those of the source. The calls are words filed in the database; no cut-off is given here.

What was measured:
[1] = tested on: Liver; assay: Effect on ABCA1 gene expression in C57BL/6 mouse liver; assay type: functional, tissue-based
How it was run: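 Male C57BL/6 mice, 10 weeks old, chow-fed, gavaged daily with vehicle or compound (20–200 mpk) for 3 days. Fasted overnight before the last dose; killed 3 h later. Tissue RNA analysed by TaqMan qRT-PCR.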

[2] = AUC in C57BL/6 mouse at 5 mg/kg, iv; assay type: ADME, organism-based; set-up: dose 5 mg/kg, route intravenous; conditions: plasma
How it was run: (§1)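 Mouse PK study, IV and PO; compound formulated at 2.5 mg/mL in PEG300/Tween 80 (4:1). IV dose 5 mpk (AUC, Cmax, clearance, Vss); oral dose 20 mpk (AUC, Cmax, bioavailability, t1/2).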

[3] = biological target: T1, Oxysterols receptor LXR-alpha (Homo sapiens) (UniProt Q13133); assay: Displacement of [3H]T-0901317 from GAL-linked human LXRalpha expressed in THP1 cells at 20 uM by SPA relative to GW-3965; assay type: cell-based; conditions: THP-1
T1 sequence (whole entry): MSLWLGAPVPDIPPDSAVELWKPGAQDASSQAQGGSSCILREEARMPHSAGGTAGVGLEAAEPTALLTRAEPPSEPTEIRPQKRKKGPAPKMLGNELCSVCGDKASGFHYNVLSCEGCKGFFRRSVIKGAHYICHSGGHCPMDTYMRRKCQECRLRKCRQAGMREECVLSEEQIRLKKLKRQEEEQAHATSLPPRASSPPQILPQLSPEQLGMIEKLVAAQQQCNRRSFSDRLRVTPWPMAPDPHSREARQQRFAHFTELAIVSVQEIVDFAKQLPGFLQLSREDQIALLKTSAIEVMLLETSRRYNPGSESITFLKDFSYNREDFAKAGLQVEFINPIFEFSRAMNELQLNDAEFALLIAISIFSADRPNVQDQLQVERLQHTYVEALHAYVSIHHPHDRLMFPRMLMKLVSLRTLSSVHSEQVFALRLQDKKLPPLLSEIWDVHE
How it was run: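 Scintillation proximity displacement with His-tagged hLXRα or hLXRβ LBD (200 ng/well) and 30 nM [3H]T0901317. Beads 0.2 mg/well in phosphate buffer with EDTA, NaCl, DTT, CHAPS, 10% glycerol. 12-point curves from 20 µM; shaken 3 h at room temperature. No-competitor wells = 100% binding; nonspecific binding without protein. Efficacy = maximal displacement relative to reference dual agonist.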

[4] = biological target: T2, Oxysterols receptor LXR-alpha (Homo sapiens, UniProt Q13133); assay: Agonist activity at GAL-linked human LXRalpha expressed in THP1 cells assessed as stimulation of coactivator recruitment by FRET assay; assay type: functional
T2 sequence (Q13133 whole entry): T1 sequence (whole entry)
How it was run: (§2)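 Cell-free TR-FRET coactivator recruitment: 20 nM His-tagged hLXRα or hLXRβ, 300 nM biotinylated SRC-1 peptide, Eu-anti-His antibody, APC-streptavidin. 12-point curves from 20 µM; 1 h at 37 °C. Duplicate. %E = maximal coactivator recruitment relative to reference dual agonist in same experiment.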

[5] = biological target: T1, Oxysterols receptor LXR-alpha (Homo sapiens); assay: Agonist activity at GAL-linked human LXRalpha expressed in THP1 cells assessed as stimulation of co-activator recruitment by FRET assay relative to GW-3965; assay type: functional; how it was run: as §2
[6] = tested on: Hepatocyte; assay: Induction on FAS gene expression in human primary hepatocytes at 1 uM; assay type: functional, cell-based
How it was run: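 Primary human hepatocytes treated with 1 µM compound; FAS mRNA measured by TaqMan-based qRT-PCR.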

[7] = tested on: Macrophage; assay: Induction of ABCA1 gene expression in LXRalpha deficient mouse macrophages; assay type: functional, cell-based
How it was run: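 Thioglycollate-elicited peritoneal macrophages from LXR-null mice, plated 24 h. Treated as for THP-1 without PMA: 2% lipoprotein-deficient serum medium, compound in DMSO for 24 h. ABCA1 mRNA by TaqMan qRT-PCR with 36B4 control, fold vs DMSO. Two concentrations used.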

[8] = tested on: Macrophage; assay: Induction of APO-AI-dependent cholesterol efflux in mouse macrophages; assay type: functional, cell-based
How it was run: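 Peritoneal macrophages labelled 24 h with [3H]cholesterol (1.0 µCi/mL) plus ACAT inhibitor 58-035 (2 µg/mL), with compound. Then 2–4 h equilibration in label-free medium with compound. Efflux for 4 h into DMEM/0.2% BSA with or without apoAI (15 µg/mL). apoAI-dependent efflux = medium radioactivity as % of total cell plus medium. Triplicate.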

[9] = biological target: T2, Oxysterols receptor LXR-alpha; assay: Activity at human LXRalpha by Gal4 transactivation assay
How it was run: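 GAL4 DBD fused to hLXRα or hLXRβ LBD in pcDNA3, co-transfected into HepG2 with luciferase reporter. Cells in DMEM with 10% lipoprotein-deficient FBS, 7.5 µM lovastatin, 100 µM mevalonic acid. Ligand added 24 h post-transfection as 11-point curves from 10 µM; luciferase read after 16 h. Run in quadruplicate. %E = max fold induction vs max fold induction of reference dual agonist in same experiment.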

[10] = biological target: Retinoid X receptor (Homo sapiens) (UniProt P28702+P48443+P19793); assay: Activity at RXR by cell based assay
[11] = biological target: Peroxisome proliferator-activated receptor (Homo sapiens) (UniProt P37231+Q07869+Q03181); assay: Activity at PPAR by cell based assay
[12] = biological target: T3, Vitamin D3 receptor (Homo sapiens) (UniProt P11473); assay: Activity at VDR by cell based assay; assay type: functional
T3 sequence (whole entry): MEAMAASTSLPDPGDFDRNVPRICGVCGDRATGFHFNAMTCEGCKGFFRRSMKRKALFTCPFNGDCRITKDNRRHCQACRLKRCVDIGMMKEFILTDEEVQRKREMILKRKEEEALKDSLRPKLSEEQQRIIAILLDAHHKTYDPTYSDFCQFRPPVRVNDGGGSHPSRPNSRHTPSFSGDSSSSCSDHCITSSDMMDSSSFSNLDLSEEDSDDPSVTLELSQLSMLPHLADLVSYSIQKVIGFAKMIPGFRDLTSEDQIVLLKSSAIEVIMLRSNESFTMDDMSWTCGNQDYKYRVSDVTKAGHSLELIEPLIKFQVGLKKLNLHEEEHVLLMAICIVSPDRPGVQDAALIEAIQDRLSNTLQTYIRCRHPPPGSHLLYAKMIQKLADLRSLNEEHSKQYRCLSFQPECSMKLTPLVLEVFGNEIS

[13] = Cmax in C57BL/6 mouse at 5 mg/kg, iv; assay type: ADME, organism-based; set-up: dose 5 mg/kg, route intravenous; conditions: in vivo; how it was run: as §1
[14] = Clearance in C57BL/6 mouse at 5 mg/kg, iv; assay type: ADME, organism-based; set-up: dose 5 mg/kg, route intravenous; conditions: in vivo; how it was run: as §1
[15] = Volume of distribution at steady state in C57BL/6 mouse at 5 mg/kg, iv; assay type: ADME, organism-based; set-up: dose 5 mg/kg, route intravenous; conditions: in vivo, read-out: Vss; how it was run: as §1

Chain of Retinoid X receptor (Homo sapiens) (P19793 whole entry, looked up): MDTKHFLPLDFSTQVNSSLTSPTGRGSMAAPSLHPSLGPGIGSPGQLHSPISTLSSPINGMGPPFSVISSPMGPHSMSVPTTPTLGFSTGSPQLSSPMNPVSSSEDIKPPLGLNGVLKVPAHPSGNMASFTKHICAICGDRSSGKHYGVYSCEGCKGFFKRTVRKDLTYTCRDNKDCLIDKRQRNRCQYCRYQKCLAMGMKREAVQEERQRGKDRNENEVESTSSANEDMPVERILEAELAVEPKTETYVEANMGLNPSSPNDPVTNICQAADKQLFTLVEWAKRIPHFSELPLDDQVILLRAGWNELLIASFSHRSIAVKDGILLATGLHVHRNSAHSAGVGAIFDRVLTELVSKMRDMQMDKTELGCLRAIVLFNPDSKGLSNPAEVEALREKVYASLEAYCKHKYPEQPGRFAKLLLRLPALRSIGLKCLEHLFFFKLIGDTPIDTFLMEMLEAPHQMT
Chain of Retinoid X receptor (Homo sapiens) (P28702 whole entry, looked up): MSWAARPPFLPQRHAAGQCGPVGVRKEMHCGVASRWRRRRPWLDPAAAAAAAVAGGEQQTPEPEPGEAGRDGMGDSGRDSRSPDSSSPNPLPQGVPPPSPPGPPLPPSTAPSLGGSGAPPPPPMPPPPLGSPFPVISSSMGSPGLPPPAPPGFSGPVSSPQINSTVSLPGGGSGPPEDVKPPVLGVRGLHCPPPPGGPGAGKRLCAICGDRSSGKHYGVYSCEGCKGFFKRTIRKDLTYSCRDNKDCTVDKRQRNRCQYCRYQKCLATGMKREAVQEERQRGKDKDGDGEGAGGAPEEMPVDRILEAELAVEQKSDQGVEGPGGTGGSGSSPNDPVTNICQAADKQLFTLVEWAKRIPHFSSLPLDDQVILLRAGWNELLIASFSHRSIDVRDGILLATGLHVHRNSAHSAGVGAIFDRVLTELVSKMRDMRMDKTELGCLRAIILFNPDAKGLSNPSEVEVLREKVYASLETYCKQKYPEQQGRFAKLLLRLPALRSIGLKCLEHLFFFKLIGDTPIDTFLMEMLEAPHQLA
Chain of Retinoid X receptor (Homo sapiens) (P48443 whole entry, looked up): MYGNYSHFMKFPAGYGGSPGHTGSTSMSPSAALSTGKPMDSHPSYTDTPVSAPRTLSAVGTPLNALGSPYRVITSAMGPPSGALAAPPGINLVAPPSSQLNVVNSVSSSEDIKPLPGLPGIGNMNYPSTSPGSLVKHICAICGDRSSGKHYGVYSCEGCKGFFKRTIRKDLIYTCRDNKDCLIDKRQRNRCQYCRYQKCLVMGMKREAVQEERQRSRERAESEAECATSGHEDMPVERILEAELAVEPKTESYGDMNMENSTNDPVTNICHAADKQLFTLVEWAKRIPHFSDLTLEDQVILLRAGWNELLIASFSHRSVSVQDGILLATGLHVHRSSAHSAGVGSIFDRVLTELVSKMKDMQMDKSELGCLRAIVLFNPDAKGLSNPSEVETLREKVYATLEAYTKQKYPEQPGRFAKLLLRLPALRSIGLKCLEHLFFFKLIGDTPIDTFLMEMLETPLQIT

## COc1cccc(C2SC(c3ccc(Cl)cc3)=NN2C(=O)c2c(F)cc(F)cc2F)c1OC (racemic)
[1]
  Activity: inactive
[2]
  AUC: 7140 ng·h/mL
[3]
  Efficacy: 52%
[4]
  EC50: 2300 nM
[5]
  Efficacy: 42%
[6]
  Activity: inactive
[7]
  Activity: Active
[8]
  Activity: Active
[9]
  EC50: 608 nM
[10]
  Activity: inactive
[11]
  Activity: inactive
[12]
  Activity: inactive
[13]
  Cmax: 20.4 µM
[14]
  clearance: 12.2 mL/min/kg
[15]
  Vd: 1.65 L/kg
